# ChEMBL document CHEMBL1126035, “Selective beta 3-adrenergic agonists of brown adipose tissue and thermogenesis. 1. [4-[2-[(2-Hydroxy-3-phenoxypropyl)amino]ethoxy]phenoxy]acetates” (1992)
# Activity calls are given as the source filed them. No cut-off for these calls is given here.
# Experiments:
# [1] = target: Beta-3 adrenergic receptor (Rattus norvegicus) (UniProt P26255); experiment: Dose necessary to produce 50% of the isoprenaline effect to inhibit GDP binding to beta-3 adrenergic receptor in brown adipose tissue(BAT mitochondria) of rats after subcutaneous administration; not active
# Outline: (§1)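 Rats cold-adapted at 4 °C for 4 days, then kept at 23 °C for 2 days; next day dosed sc or po in 0.45% aqueous NaCl/0.25% w/v Polysorbate 80, 0.1–10 mg kg-1, n=6 per group. Interscapular BAT taken 1 h later, mitochondria by differential centrifugation, GDP binding measured. Expressed relative to isoprenaline sulfate 1 mg kg-1; ED50 by linear regression.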
# [2] = target: Beta-3 adrenergic receptor (Rattus norvegicus) (UniProt P26255); experiment: Inhibition of beta-3 adrenergic receptor GDP binding in rat brown adipose tissue on oral administration relative to isoprenaline; assay type: tissue-based; outline: as §1
# [3] = Ratio of the dose (D500,peroral administration) elevating the rat heart rate to 500 bpm to the GDP ED50.; assay type: functional
# Outline: (§2)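 Rats held at 29 °C for 2 weeks, groups of six dosed (sc or po) at the BAT GDP ED50, then at rising multiples of it. Heart rate read 15–30 min after dosing until ≥500 bpm, giving D500; vehicle control group of six. Index = D500 divided by GDP-binding ED50 from cold-adapted rats.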
# [4] = Ratio of the dose (D500,subcutaneous administration) elevating the rat heart rate to 500 bpm to the GDP ED50; assay type: functional; outline: as §2
# Beta-3 adrenergic receptor (Rattus norvegicus), sequence (P26255 whole entry): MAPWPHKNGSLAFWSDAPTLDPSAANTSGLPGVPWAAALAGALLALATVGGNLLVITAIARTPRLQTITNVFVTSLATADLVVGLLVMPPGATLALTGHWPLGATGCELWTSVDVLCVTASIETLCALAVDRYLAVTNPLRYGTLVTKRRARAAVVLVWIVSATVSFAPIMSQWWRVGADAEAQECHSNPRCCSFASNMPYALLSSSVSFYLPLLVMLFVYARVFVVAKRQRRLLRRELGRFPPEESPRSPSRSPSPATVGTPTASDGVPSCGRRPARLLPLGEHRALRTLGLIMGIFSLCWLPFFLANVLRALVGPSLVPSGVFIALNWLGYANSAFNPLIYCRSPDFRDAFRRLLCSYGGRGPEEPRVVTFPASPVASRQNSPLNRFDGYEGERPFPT
ED50 [1],ED50 [2] [mg/kg],SMILES,SI [3],SI [4]
inactive,,COC(=O)COc1ccc(C(=O)NCCNCC(O)COc2ccccc2)cc1 (centres undefined),,
,0.45,Cl.O=C(O)COc1ccc(OCCNC[C@H](O)COc2ccccc2)cc1,> 22,
,0.078,COC(=O)COc1ccc(CCNCC(O)COc2ccccc2)cc1 (centres undefined),> 100,
,,COC(=O)COc1cccc(OCCNCC(O)COc2ccccc2F)c1.Cl (centres undefined),> 10,
,,COC(=O)COc1ccc(OCC(C)NCC(O)COc2ccccc2)cc1.O (centres undefined),> 10,
,5.28,COC(=O)COc1cccc(OCCNCC(O)COc2ccccc2)c1 (centres undefined),> 10,
,3.5,O=C(O)COc1ccc(OCCNCC(O)COc2ccccc2)cc1 (centres undefined),> 62,
,0.12,COC(=O)COc1ccc(OCCNCC(O)COc2ccccc2)cc1 (centres undefined),> 100,
,,CC(C)NC[C@H](O)COc1ccc(O)cc1 [PRENALTEROL],,< 1
,0.54,COC(=O)COc1ccc(OCCNCC(O)COc2ccccc2F)cc1.Cl (centres undefined),> 100,
,,CC(C)OC(=O)COc1ccc(OCCNCC(O)COc2ccccc2)cc1 (centres undefined),> 10,
,0.25,CC(C)(C)OC(=O)COc1ccc(OCCNCC(O)COc2ccccc2)cc1 (centres undefined),> 100,
,,CCOC(=O)COc1ccc(OCCNCC(O)COc2ccccc2)cc1 (centres undefined),> 100,

SMILES,ED50 [1],ED50 [2] [mg/kg],SI [3],SI [4]
COC(=O)COc1ccc(CC(C)NCC(O)c2cccc(Cl)c2)cc1 (centres undefined),,0.007,> 100,
COC(=O)c1ccc(CC(C)NCC(O)c2ccccc2)cc1 (centres undefined),,0.94,> 10,
